Measured values taken from ChEMBL document CHEMBL1139294, “11-Phenyl-[b,e]-dibenzazepine compounds: novel antitumor agents” (Bioorg Med Chem Lett, 2009).

How the values were obtained:
HT-29 [1] = experiment: Antiproliferative activity against human HT-29 cells by SRB assay; type: functional, cell-based
[2] = Antiproliferative activity against human MMRU cells by SRB assay; type: functional, cell-based
HepG2 = experiment: Antiproliferative activity against human HepG2 cells by SRB assay; type: functional, cell-based
U-118-MG = experiment: Antiproliferative activity against human U118MG cells by SRB assay; type: functional, cell-based
HeLa = experiment: Antiproliferative activity against human HeLa cells by SRB assay; type: functional, cell-based
[3] = Antiproliferative activity against human HTB-174 cells by SRB assay; type: functional, cell-based
NCI-H460 = experiment: Cell cycle arrest in human H460 cells assessed as DNA content at G0-G1 phase at 50 uM after 16 hrs by flow cytometry; type: functional
Summary of the method: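 H-460 NSCLC cells serum-starved 72 h, then exposed to 50 µM for 16 h, with DMSO vehicle control. Harvested cells were washed in cold PBS and fixed in 70% ethanol at 4 °C for at least 4 h. They were treated with 3 mg/ml RNase plus 50 µg/ml propidium iodide for 30 min at 37 °C. Flow cytometry gave percent cells in G0–G1, S and G2–M.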

A549 = experiment: Antiproliferative activity against human A549 cells by SRB assay; type: functional, cell-based
MCF7 = experiment: Antiproliferative activity against human MCF7 cells by SRB assay; type: functional, cell-based
MDA-MB-231 = experiment: Antiproliferative activity against human MDA-MB-231 cells by SRB assay; type: functional, cell-based
HT-29 [4] = experiment: Cell cycle arrest in human HT-29 cells assessed as DNA content at G0-G1 phase at 25 uM after 16 hrs by flow cytometry; type: functional
Summary of the method: (§1)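 HT-29 colon carcinoma cells were grown in complete medium and treated at 25 or 50 µM for 16 h, with 0.1% DMSO as vehicle. Cells were washed in cold PBS and fixed in 70% ethanol (4 °C, ≥4 h). Staining used 3 mg/ml ribonuclease and 50 µg/ml propidium iodide for 30 min at 37 °C. Phase distribution was measured by flow cytometry.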

HT-29 [5] = experiment: Cell cycle arrest in human HT-29 cells assessed as DNA content at S phase at 25 uM after 16 hrs by flow cytometry; type: functional; summary of the method: as §1
HT-29 [6] = experiment: Cell cycle arrest in human HT-29 cells assessed as DNA content at G2-M phase at 25 uM after 16 hrs by flow cytometry; type: functional; summary of the method: as §1
HT-29 [7] = experiment: Cell cycle arrest in human HT-29 cells assessed as DNA content at G0-G1 phase at 50 uM by flow cytometry; type: functional; summary of the method: as §1
HT-29 [8] = experiment: Cell cycle arrest in human HT-29 cells assessed as DNA content at S phase at 50 uM by flow cytometry; type: functional; summary of the method: as §1
HT-29 [9] = experiment: Cell cycle arrest in human HT-29 cells assessed as DNA content at G2-M phase at 50 uM by flow cytometry; type: functional; summary of the method: as §1

Row | IC50 (HT-29 [1]; Homo sapiens, HT-29) | IC50 (HepG2) | IC50 (HeLa) | IC50 (A549; Homo sapiens, A549) | IC50 (MCF7) | IC50 (MDA-MB-231) | Compound | IC50 ([2]; Homo sapiens, MMRU) | IC50 (U-118-MG) | IC50 [3] | also measured
1 | 700 nM | 900 nM | 600 nM | – | – | – | O=C(c1ccc([N+](=O)[O-])cc1)N1Cc2ccccc2C(c2ccccc2)c2ccccc21 (centres undefined) | 500 nM | 900 nM | 700 nM | –
2 | – | – | – | – | – | – | O=C(c1ccc([N+](=O)[O-])cc1)N1Cc2ccccc2C(c2ccccc2Cl)c2ccccc21 (single isomer, unassigned; 9a) | – | – | – | Activity (NCI-H460): 71.06%
3 | 1100 nM | 1000 nM | 400 nM | 2000 nM | 1700 nM | 1300 nM | C[N+](C)(C)c1ccc(C(=O)N2Cc3ccccc3C(c3ccccc3)c3ccccc32)cc1 (centres undefined) | – | 1800 nM | – | –
4 | 1200 nM | 900 nM | 1100 nM | 5400 nM | 2700 nM | 1300 nM | Clc1ccccc1C1c2ccccc2CNc2ccccc21 (centres undefined) | – | 1400 nM | – | –
5 | 5000 nM | 3600 nM | – | – | 4200 nM | – | O=C(Oc1ccccc1)N1Cc2ccccc2C(c2ccccc2Cl)c2ccccc21 (centres undefined) | – | – | – | –
6 | 4800 nM | 4500 nM | – | > 5000 nM | 2400 nM | – | O=C(Nc1ccc([N+](=O)[O-])cc1)N1Cc2ccccc2C(c2ccccc2Cl)c2ccccc21 (centres undefined) | 3100 nM | – | 4000 nM | –
7 | > 10000 nM | – | – | > 10000 nM | – | – | COC(=O)N1Cc2ccccc2C(c2ccccc2)c2ccccc21 (centres undefined) | 10000 nM | – | – | –
8 | 600 nM | 800 nM | 900 nM | 2500 nM | 1500 nM | 1200 nM | O=C(c1ccccc1)N1Cc2ccccc2C(c2ccccc2Cl)c2ccccc21 (centres undefined) | – | 1300 nM | – | –
9 | 1700 nM | 1500 nM | 500 nM | 3700 nM | 1100 nM | 1200 nM | Nc1ccc(C(=O)N2Cc3ccccc3C(c3ccccc3Cl)c3ccccc32)cc1 (centres undefined) | – | 1600 nM | – | –
10 | – | 3400 nM | – | – | 4200 nM | – | O=C(c1ccccc1)N1Cc2ccccc2C(c2ccccc2)c2ccccc21 (stereo in doubt; 17) | – | – | 2600 nM | IC50 (A549; a549): > 5000 nM; IC50 (HT-29 [1]; ht-29): 2600 nM; IC50 ([2]; mmru): 2700 nM
11 | > 5000 nM | 4500 nM | > 5000 nM | > 5000 nM | 4300 nM | > 5000 nM | Clc1ccccc1C1c2ccccc2CN(Cc2ccccc2)c2ccccc21 (centres undefined) | – | – | – | –
12 | 1700 nM | 1200 nM | 1400 nM | 3700 nM | 3400 nM | 1500 nM | CC(C)(C)Oc1cccc(C(=O)N2Cc3ccccc3C(c3ccccc3Cl)c3ccccc32)c1 (centres undefined) | – | 2500 nM | – | –
13 | 600 nM | 900 nM | 500 nM | 1500 nM | 1300 nM | 900 nM | COc1ccc2c(c1)CN(C(=O)c1ccc([N+](=O)[O-])cc1)c1ccc(Cl)cc1C2c1ccccc1Cl (centres undefined) | 500 nM | 800 nM | 500 nM | –
14 | 200 nM | 400 nM | 200 nM | 600 nM | 700 nM | 400 nM | COc1ccc2c(c1)C(c1ccccc1Cl)c1cc(Cl)ccc1N(C(=O)c1ccc([N+](=O)[O-])cc1)C2 (centres undefined) | 200 nM | 400 nM | 200 nM | –
15 | 1000 nM | 1000 nM | 900 nM | 2100 nM | 1700 nM | 1700 nM | CN(C)c1ccc(C(=O)N2Cc3ccccc3C(c3ccccc3)c3ccccc32)cc1 (centres undefined) | – | 2600 nM | – | –
16 | 1700 nM | 2600 nM | – | > 5000 nM | 4500 nM | – | CC(C)(C)Oc1cccc(C(=O)N2Cc3ccccc3C(c3ccccc3)c3ccccc32)c1 (centres undefined) | 2500 nM | – | 3600 nM | –
17 | – | – | – | – | – | – | O=C(c1ccc([N+](=O)[O-])cc1)N1Cc2ccccc2C(c2ccccc2Cl)c2ccccc21 (single isomer, unassigned; 9b) | – | – | – | Activity (NCI-H460): 74.96%
18 | 400 nM | 400 nM | 200 nM | 1100 nM | 500 nM | – | COc1ccc(C(=O)N2Cc3ccccc3C(c3ccccc3Cl)c3ccccc32)cc1 (centres undefined) | 200 nM | 400 nM | 300 nM | –
19 | – | – | – | > 10000 nM | – | – | O=C(c1ccccc1)N1Cc2ccccc2C(c2ccccc2)c2ccccc21 (stereo in doubt; 13) | – | – | – | IC50 (HT-29 [1]; ht-29): > 10000 nM; IC50 ([2]; mmru): > 10000 nM
20 | 9700 nM | – | – | 11400 nM | 1700 nM | – | CN1Cc2ccccc2C(c2ccccc2Cl)c2ccccc21 (centres undefined) | 4600 nM | – | – | –
21 | 300 nM | 300 nM | 300 nM | 800 nM | 600 nM | 500 nM | O=C(c1ccc([N+](=O)[O-])cc1)N1Cc2ccccc2C(c2ccccc2Cl)c2ccccc21 (stereo in doubt; 9) | 200 nM | 500 nM | 100 nM | Activity (HT-29 [4]): 63.68%; Activity (HT-29 [5]): 25.79%; Activity (HT-29 [6]): 10.53%; Activity (HT-29 [7]): 69.22%; Activity (HT-29 [8]): 18.08%; Activity (HT-29 [9]): 12.69%; Activity (NCI-H460): 73.95%
